The source made the active and inactive calls. No cut-off for these calls is given here.
Key:
[1] = Inhibition of bacterial MBP-fused NDM1 expressed in Escherichia coli BL21(DE3) ausing chromacef as substrate preincubated for 20 mins followed by substrate addition measured after 0.3 mins; set-up: species or system Bacteria
How it was run: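 Preincubated 20 min, then 3 μM substrate (~3×KM) added. A442 followed ~0.3 min at 25 °C. Activity scaled to uninhibited (100%) and no-enzyme (0%) controls, fitted to a Hill-type equation.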

Escherichia coli = experiment: Effect on growth of Escherichia coli isolate Ah8.71 at 100 mg/L after 18 to 20 hrs by broth microdilution assay
How it was run: (§1)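 Mueller-Hinton broth microdilution per CLSI, triplicate. blaNDM-1 clinical isolates grown from OD600 0.1 to 0.224 (~1–2 × 10^8 CFU/mL), diluted 3 μL into 4997 μL MH, and 100 μL added to 100 μL of compound (100 mg/L) alone. Incubated 37 °C for 18–20 h, then scored for growth.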

Klebsiella pneumoniae [2] = experiment: Effect on growth of Klebsiella pneumoniae isolate Pd1.54 at 100 mg/L after 18 to 20 hrs by broth microdilution assay; how it was run: as §1
[3] = biological target: Metallo-beta-lactamase type 2 (Klebsiella pneumoniae) (UniProt C7C422); experiment: Inhibition of NDM1 in Klebsiella pneumoniae isolate Pd1.49 assessed as potentiation of imipenem-induced antibacterial activity by measuring imipenem MIC at 100 mg/L after 18 to 20 hrs by broth microdilution assay (reference value: 4 mg/L)
Sequence of Metallo-beta-lactamase type 2 (Klebsiella pneumoniae) (C7C422 whole entry, the tested form may be a part): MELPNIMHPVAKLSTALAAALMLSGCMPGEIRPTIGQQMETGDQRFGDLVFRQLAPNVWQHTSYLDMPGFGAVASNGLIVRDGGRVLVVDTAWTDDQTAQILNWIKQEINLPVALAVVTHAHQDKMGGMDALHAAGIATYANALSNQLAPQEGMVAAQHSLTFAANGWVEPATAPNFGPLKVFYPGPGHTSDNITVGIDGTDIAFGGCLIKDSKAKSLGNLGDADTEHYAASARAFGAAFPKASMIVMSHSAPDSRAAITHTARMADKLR

[4] = Selectivity ratio of compound effect for inhibition of bacterial MBP-fused NDM1 expressed in Escherichia coli BL21(DE3) to compound effect for inhibition of human MMP12 (Phe99 to Leu271 residues) expressed in Escherichia coli
Klebsiella pneumoniae [5] = experiment: Effect on growth of Klebsiella pneumoniae isolate Pd1.53 at 100 mg/L after 18 to 20 hrs by broth microdilution assay; how it was run: as §1
[6] = biological target: Histone deacetylase 1 (Homo sapiens) (UniProt Q13547); experiment: Inhibition of full length human C-terminal FLAG/His-tagged HDAC1 expressed in baculovirus infected sf9 cells at 50 to 100 uM using HDAC substrate 3 preincubated for 5 mins followed by substrate addition measured after 30 mins by fluorescence assay
Sequence of Histone deacetylase 1 (Homo sapiens) (Q13547 whole entry): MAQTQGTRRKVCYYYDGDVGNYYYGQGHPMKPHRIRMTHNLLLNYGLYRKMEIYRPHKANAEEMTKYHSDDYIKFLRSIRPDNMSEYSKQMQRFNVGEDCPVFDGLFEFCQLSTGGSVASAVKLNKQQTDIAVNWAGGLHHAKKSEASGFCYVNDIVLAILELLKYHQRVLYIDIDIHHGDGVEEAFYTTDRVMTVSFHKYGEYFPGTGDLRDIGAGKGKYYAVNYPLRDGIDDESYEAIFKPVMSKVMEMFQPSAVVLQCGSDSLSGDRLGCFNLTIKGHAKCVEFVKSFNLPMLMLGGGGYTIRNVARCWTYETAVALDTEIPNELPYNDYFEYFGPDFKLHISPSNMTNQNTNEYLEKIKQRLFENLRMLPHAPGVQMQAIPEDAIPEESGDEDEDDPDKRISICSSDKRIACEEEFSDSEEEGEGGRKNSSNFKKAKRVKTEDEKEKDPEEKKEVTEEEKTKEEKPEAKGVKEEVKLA
How it was run: (§2)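 Inhibitor pre-incubated 5 min, then HDAC substrate 3 (20 μM) added, 30 min at 37 °C. Developer added for 15 min at room temperature; fluorescence read at ex/em 360/460 nm. Activity relative to no-inhibitor wells, with 200 μM SAHA as 0%. Run in triplicate.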

[7] = Metal chelating activity assessed as Co2+-compound complex formation at 1 equiv by 1H NMR spectroscopic method; format: functional
How it was run: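 Apo-NDM-1 concentrated to ~1 mM and given 2 equivalents of CoCl2, in 50 mM HEPES, 150 mM NaCl, 10% D2O, pH 6.8. Compounds, from DMSO stocks of 50–100 mM, titrated in. 1H NMR spectra recorded at 292 K at 300.16 MHz.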

[8] = biological target: T1, Protein deacetylase HDAC6 (Homo sapiens) (UniProt Q9UBN7); experiment: Inhibition of full length human N-terminal GST-tagged HDAC6 expressed in baculovirus infected sf9 cells at 10 uM using HDAC substrate 3 preincubated for 5 mins followed by substrate addition measured after 30 mins by fluorescence assay; how it was run: as §2
T1 sequence (whole entry): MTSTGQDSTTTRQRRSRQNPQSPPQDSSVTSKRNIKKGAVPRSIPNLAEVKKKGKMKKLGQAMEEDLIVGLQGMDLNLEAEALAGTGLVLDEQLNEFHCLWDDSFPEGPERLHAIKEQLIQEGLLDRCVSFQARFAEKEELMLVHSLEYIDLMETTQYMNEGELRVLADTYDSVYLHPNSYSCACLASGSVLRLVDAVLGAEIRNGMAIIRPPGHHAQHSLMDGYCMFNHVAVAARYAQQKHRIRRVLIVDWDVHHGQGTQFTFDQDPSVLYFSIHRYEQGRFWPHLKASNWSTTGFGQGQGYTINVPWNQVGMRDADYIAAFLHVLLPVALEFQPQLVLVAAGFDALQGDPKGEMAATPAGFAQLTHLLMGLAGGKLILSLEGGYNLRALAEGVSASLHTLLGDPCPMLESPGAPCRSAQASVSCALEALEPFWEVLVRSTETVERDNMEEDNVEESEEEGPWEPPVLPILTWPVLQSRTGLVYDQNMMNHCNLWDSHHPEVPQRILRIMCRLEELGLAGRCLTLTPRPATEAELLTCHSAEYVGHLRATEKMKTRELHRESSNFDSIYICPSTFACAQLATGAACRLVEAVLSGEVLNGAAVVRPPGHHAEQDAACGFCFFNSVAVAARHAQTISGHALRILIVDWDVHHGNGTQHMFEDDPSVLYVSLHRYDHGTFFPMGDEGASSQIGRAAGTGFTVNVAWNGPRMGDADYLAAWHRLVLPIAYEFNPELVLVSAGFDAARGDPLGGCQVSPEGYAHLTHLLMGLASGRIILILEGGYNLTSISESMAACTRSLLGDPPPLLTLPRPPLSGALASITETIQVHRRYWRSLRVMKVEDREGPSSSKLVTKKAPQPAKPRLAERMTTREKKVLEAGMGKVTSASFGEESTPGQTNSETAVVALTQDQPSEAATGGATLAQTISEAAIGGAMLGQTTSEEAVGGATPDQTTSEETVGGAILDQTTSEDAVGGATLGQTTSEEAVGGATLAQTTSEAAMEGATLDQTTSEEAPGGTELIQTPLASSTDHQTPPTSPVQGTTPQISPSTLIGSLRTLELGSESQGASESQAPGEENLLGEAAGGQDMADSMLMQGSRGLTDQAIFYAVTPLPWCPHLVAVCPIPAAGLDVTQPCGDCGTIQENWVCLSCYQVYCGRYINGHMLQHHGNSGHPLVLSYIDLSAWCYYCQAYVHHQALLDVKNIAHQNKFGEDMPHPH

[9] = biological target: Metallo-beta-lactamase type 2 (Klebsiella pneumoniae) (UniProt C7C422); experiment: Inhibition of NDM1 in Klebsiella pneumoniae isolate Cm1.62 assessed as potentiation of imipenem-induced antibacterial activity by measuring imipenem MIC at 100 mg/L after 18 to 20 hrs by broth microdilution assay (reference value: 16 mg/L)
[10] = biological target: Histone deacetylase 1 (Homo sapiens) (UniProt Q13547); experiment: Inhibition of full length human C-terminal FLAG/His-tagged HDAC1 expressed in baculovirus infected sf9 cells at 10 uM using HDAC substrate 3 preincubated for 5 mins followed by substrate addition measured after 30 mins by fluorescence assay; how it was run: as §2
[11] = biological target: 72 kDa type IV collagenase (Homo sapiens) (UniProt P08253); experiment: Inhibition of human MMP2 (Tyr110 to Asp452 residues) expressed in yeast at 10 uM using Mca-Pro-LeuGly-Leu-Dpa-Ala-Arg-NH2.AcOH as substrate preincubated for 30 mins followed by substrate addition measured after 20 mins by fluorescence assay relative to control
Sequence of 72 kDa type IV collagenase (Homo sapiens) (P08253 110-660 limits assumed): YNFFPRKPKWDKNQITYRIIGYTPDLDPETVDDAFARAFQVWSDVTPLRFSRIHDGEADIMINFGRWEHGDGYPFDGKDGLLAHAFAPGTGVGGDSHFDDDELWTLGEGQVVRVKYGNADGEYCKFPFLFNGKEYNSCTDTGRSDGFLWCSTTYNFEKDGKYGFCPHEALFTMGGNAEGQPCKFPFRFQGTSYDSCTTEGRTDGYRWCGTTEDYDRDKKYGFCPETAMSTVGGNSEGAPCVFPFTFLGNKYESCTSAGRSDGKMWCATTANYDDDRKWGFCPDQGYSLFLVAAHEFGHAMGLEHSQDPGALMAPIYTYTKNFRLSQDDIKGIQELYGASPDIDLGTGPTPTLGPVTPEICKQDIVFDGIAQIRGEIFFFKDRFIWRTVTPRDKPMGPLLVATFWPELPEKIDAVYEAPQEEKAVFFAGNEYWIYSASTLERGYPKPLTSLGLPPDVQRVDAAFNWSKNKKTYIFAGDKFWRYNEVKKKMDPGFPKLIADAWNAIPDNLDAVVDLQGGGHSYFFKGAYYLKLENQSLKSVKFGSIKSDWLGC
How it was run: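 Human recombinant MMP-2 (1.16 U/well) or MMP-12 (0.007 U/well) in 50 mM HEPES, 10 mM CaCl2, 0.05% Brij-35, pH 7.5. Enzyme and inhibitor pre-incubated 30 min at 37 °C, then OmniMMP fluorogenic substrate (4 μM) added. Fluorescence rise followed 20 min at ex/em 320/400 nm. Activity relative to no-inhibitor wells, with 200 μM NSA as 0%. Run in triplicate.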

Nc1cccc(-c2cc(C(=O)O)nc(C(=O)O)c2)c1
IC50 [1]: 0.32 µM
Activity (Escherichia coli): Non-Toxic
Activity (Klebsiella pneumoniae [2]): Non-Toxic
MIC [3]: 1 µg/mL
Selectivity ratio [4]: 100 to 1000
Activity (Klebsiella pneumoniae [5]): Non-Toxic
inhibition [6]: < 50%
Activity [7]: Active
inhibition [8]: inactive
MIC [9]: 1 µg/mL
inhibition [10]: inactive
inhibition [11]: < 6%
